# Bioassay records deposited in PubChem by The Scripps Research Institute Molecular Screening Center.
# PRMT1 inh – blocks human protein arginine methyltransferase 1; Q99873; recombinant PRMT1, activity-based probe fluorescence polarization; inhibition, % at 2.79 µM; actives 1.3% (n = 370,000);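 active = inhibition above about 21% made by adding two undisclosed values, limit read from the data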
# Target sequence (Q99873 whole entry, looked up): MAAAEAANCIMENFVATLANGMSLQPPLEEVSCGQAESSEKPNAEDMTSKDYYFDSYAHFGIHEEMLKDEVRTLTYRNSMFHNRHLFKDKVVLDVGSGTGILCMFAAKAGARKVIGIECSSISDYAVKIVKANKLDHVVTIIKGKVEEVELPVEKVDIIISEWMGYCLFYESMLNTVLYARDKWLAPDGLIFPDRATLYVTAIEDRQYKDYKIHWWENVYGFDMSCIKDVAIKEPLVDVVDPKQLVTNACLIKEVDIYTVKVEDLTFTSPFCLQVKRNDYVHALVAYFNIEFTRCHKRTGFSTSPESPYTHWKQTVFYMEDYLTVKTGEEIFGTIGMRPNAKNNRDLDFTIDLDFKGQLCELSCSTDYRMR
# ABHD4 inh – ABHD4 (mouse) inhibition, primary FP screen; Q8VD66; purified mABHD4, FP-Rh probe fluorescence polarization; inhibition, % at 8.92 µM; actives 0.54% (n = 370,000); AID 720543;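 active = inhibition exceeding the mean over every tested compound plus 3 SD, cut at about 30% in these data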;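 note: 0% = plate median of compound wells and 100% = S159A mutant with DMSO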
#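 System: mouse ABHD4 enzyme, wild type / Medium: HEPES pH 7.0, NaCl, Pluronic buffer / Reagent: FP-Rh activity-based fluorescent probe / Control set: S159A mutant high control, sample median low control / Detection: fluorescence polarization with parallel and perpendicular emission, 525/598 nm / Schedule: 45 min + 60 min at 25 °C / Compound dosing: 8.92 µM, single dose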
# rCAG binder – r(CAG) repeat RNA binding. inhibition, % at 3 µM. TO-PRO-1 dye displacement fluorescence. AID 651821. actives 1.3% (n = 370,000);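 active = inhibition above the plate cutoff, the mean of all test compounds on that plate plus 3 SD, cut at about 35% in these data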;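 note: 0% = DMSO alone and 100% = 100 µM mitoxantrone as full dye displacement; higher means more dye released from RNA so lower well fluorescence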
# HTRA1 inh – inhibitors of human serine peptidase HTRA1; AID 504803; recombinant HTRA1, FP-rhodamine activity-based probe, fluorescence polarization; Q92743; actives 0.5% (n = 340,000); inhibition, % at 5.96 µM; in the data active = inhibition above about 36%;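 note: 0% = enzyme with DMSO and 100% = wells lacking enzyme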
# SIAE inh – blocks human sialic acid acetylesterase | SIAE FP-Rh probe binding, fluorescence polarization | AID 1053197 | actives 0.69% (n = 370,000) | inhibition, % at 9.66 µM;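 active = inhibition above a cutoff: mean of compounds within the control limits plus 3 SD of those, cut at about 17% in these data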;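 note: 0% = plate median of compound wells and 100% = probe without SIAE protein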
# rCAG bind conf – r(CAG) RNA repeat binding, confirmation | actives 70% (n = 4,300) | inhibition, % at 3 µM | AID 652065 | shares compounds with rCAG binder | TO-PRO-1 dye displacement fluorescence;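 active = inhibition above a per-plate cutoff, the mean inhibition of sample wells plus 3 SD, cut at about 35% in these data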;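 note: loss of TO-PRO-1 fluorescence as compound displaces dye from 1x1 AA loop RNA; 0% = DMSO only wells and 100% = 100 µM mitoxantrone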
# dCAG dye counter – disrupts DNA CAG TO-PRO-1 complex, flagging rCAG hits. shares compounds with rCAG binder. d(CAG) DNA oligo TO-PRO-1 dye displacement, fluorescence. inhibition, % at 3 µM. actives 94% (n = 4,300);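 active = inhibition above its plate's cutoff, the mean test-well inhibition plus 3 SD, cut at about 4.8% in these data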;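 note: 0% = DNA dye mix with DMSO and 100% = 100 µM mitoxantrone; hits displace the dye from DNA and so lower well fluorescence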
# DNA CAG DR – disrupts DNA CAG TO-PRO-1 complex in dose response | shares compounds with rCAG binder | DNA CAG/GTC duplex TO-PRO-1 dye displacement fluorescence | IC50, µM | actives 20% (n = 250) | AID 686960; in the data active = IC50 below about 10 µM
# * marks the source's active call; other numbers are inactive results; i = inactive; nt = not tested or not shown. A selection: hits, their analogues and other compounds. The true share with any hit is near 3.3%.
SMILES,PRMT1 inh,ABHD4 inh,rCAG binder,HTRA1 inh,SIAE inh,rCAG bind conf,dCAG dye counter,others
Fc1ccccc1-c1n[nH]c(=S)n1N=Cc1cccc(OCc2ccccc2)c1,17,-27,73*,nt,-1,64*,24*,
CCOC(=O)c1sc(N2C(=O)C(O)=C(C(=O)c3ccco3)C2c2cccc(Cl)c2)nc1C (stereo unspecified),5,-28,74*,-29,-20,57*,19*,
CCCC[C@@H]1C=C(C(=O)O)[C@H](c2ccc(Cl)c(Cl)c2)N1S(=O)(=O)c1ccc(C)cc1,2,-19,80*,-66,-6,69*,34*,
O=C(c1cccc(NS(=O)(=O)c2ccc(Br)cc2)c1)N1CCCCC1,-6,0,9,-2,-6,nt,nt,
CN(C)c1cccc(/C=C2\CC3(OC(=O)c4cccc(F)c4)CCCN2C3)c1 (stereo unspecified),-1,6,3,nt,-2,nt,nt,
CCN(CC(=O)Nc1c(F)cccc1F)C(=O)C1CC1,-1,3,0,-1,1,nt,nt,
CN(C(=O)Cn1nc(C(=O)O)c2ccccc2c1=O)C1(C#N)CCCCC1,-1,5,0,1,-1,nt,nt,
Cc1cc(C)cc(-c2c(C(=O)c3ccccc3)[nH]c(N)c2C(=O)NCCc2c[nH]c3ccccc23)c1,-4,29,nt,nt,4,nt,nt,
CC(C)C(=O)Nc1ccc(C(=O)N/N=C/c2cc(Br)cc(Br)c2O)cc1,1,4,-1,6,4,nt,nt,
O=C1C2Sc3[nH]c(=O)sc3C(c3ccccc3)C2C(=O)N1c1ccc(Cl)cc1 (stereo unspecified),10,23,36*,-3,3,25,8.7*,
COc1ccc(CN(Cc2ccc(C(=O)O)cc2)C(=S)Nc2cc(C)cc(C)c2)cc1OC,-2,-4,4,3,-5,nt,nt,
NN=C1c2ccccc2C(=O)C1C(=O)C(c1ccccc1)c1ccccc1 (stereo unspecified),3,-109,45*,-40,-60,44*,28*,
CC1(C)CC(=O)C(C2C3=C(CC(C)(C)CC3=O)OC3=C2C(=O)CC(C)(C)C3)=C(O)C1,-5,5,44*,5,13,2,1,
C[C@H]1CN=C(N(C)C)N1CCCC1CCCCC1,1,9,2,6,2,nt,nt,
CC(=O)Nc1ccc(NC(=O)C23CC4CC(C2)CC(n2cnc(Br)n2)(C4)C3)cc1,2,1,1,11,-1,nt,nt,
CCCN1CCCCC(NC(=O)c2ccccc2C)C1=O (stereo unspecified),-6,3,1,nt,-3,nt,nt,
O=C(CCc1c[nH]c2ccccc12)NCc1cccc(Cl)c1,2,-9,-2,2,3,nt,nt,
Cc1c(OCc2nn[nH]n2)ccc2c3c(c(=O)oc12)CCC(C)C3 (stereo unspecified),0,-6,42*,-12,-7,23,4.7*,
Cc1ccc(S(=O)(=O)Nc2ccccc2NS(=O)(=O)c2ccc(C)cc2)cc1,1,1,71*,nt,1,56*,20*,
CC(=O)NS(=O)(=O)c1ccc(NC(=O)c2ccc3c(c2)C(=O)N(CCC(C)C)C3=O)cc1,0,-43,58*,-62,-34,59*,19*,
N/C(=N\OC(=O)c1ccc(Br)o1)c1cccnc1,3,4,-2,0,-1,nt,nt,
N#Cc1c(-c2ccccc2)cc(-c2ccccc2)nc1SCCC(=O)O,4,-6,61*,-32,-24,66*,28*,DNA CAG DR=>30
O=C(CN1C(=O)S/C(=C/C=C/c2ccccc2)C1=O)Nc1ccc(C(=O)O)cc1,4,-40,65*,-16,-12,45*,15*,
CN(C)S(=O)(=O)c1cccc(NC(=S)N/N=C/c2cc(Br)ccc2O)c1,-1,14,46*,36,16,55*,21*,
Cc1cc(C)cc(N(CC(=O)Nc2ccc(Br)cc2)S(=O)(=O)c2c(C)[nH]c(=O)[nH]c2=O)c1,-1,-12,51*,-23,-8,42*,9.2*,
SMILES,PRMT1 inh,ABHD4 inh,rCAG binder,HTRA1 inh,SIAE inh,rCAG bind conf,dCAG dye counter,others
CC(C)(C)NS(=O)(=O)c1ccc(NC(=S)NC(=O)C2CC2)cc1,1,-6,-3,-8,-3,nt,nt,
CC(C)CS(=O)(=O)C1=NN2C(=N)/C(=C\c3ccc(OC(=O)c4ccco4)cc3)C(=O)N=C2S1,0,-15,81*,3,-40,87*,66*,
O=C(Nc1nc2ccccc2s1)c1ccc(F)cc1,3,7,0,-19,-6,nt,nt,
CSc1ccc(NC(=O)NCCCN2CCC(Cc3ccccc3)CC2)cc1,-2,3,12,5,1,nt,nt,
Cc1cc(C)cc(N(CC(=O)NC2CCC(C)CC2)S(=O)(=O)c2ccc(Cl)s2)c1 (stereo unspecified),-1,8,6,nt,2,nt,nt,
CCCc1cc(=O)[nH]c(SCC(=O)Nc2cc(S(=O)(=O)N3CCCCC3)ccc2Cl)n1,-1,-2,41*,-15,-6,35*,11*,
O=C(CSc1nnc(-c2cccs2)n1Cc1ccco1)Nc1ccc(Oc2ccccc2)cc1,1,-33,8,nt,-13,nt,nt,
Cc1ccc(C(=O)N2CCN(C/C=C/c3ccccc3)CC2)cc1S(=O)(=O)N1CCOCC1,-8,4,-1,1,-8,nt,nt,
CC(C)c1ccc(O)c(NC(=O)c2ncn[nH]2)c1,1,14,0,4,-2,nt,nt,
CCCCNS(=O)(=O)CC1NCc2cc(F)ccc21 (stereo unspecified),3,-5,1,nt,-4,nt,nt,
CCOC(=O)C1=C(C)N=c2sc(=Cc3cc(Cl)c(OCC(=O)O)c(Cl)c3)c(=O)n2C1c1cccc(OC)c1 (stereo unspecified),13,-7,50*,nt,-31,85*,54*,
COc1cccc([C@@H]2CC=C(C(=O)O)[C@H](c3ccccc3)N2S(=O)(=O)c2ccc(C)cc2)c1,0,8,43*,-6,-3,37*,8.9*,
CCCCc1nn2c(N)c(/C=C3\C=Nc4ccccc43)c(=O)nc2s1,0,-6,7,-9,-11,nt,nt,
COC(=O)C1=C(C)N(Cc2ccc(Cl)cc2)C(=S)NC1c1cccc(Br)c1 (stereo unspecified),4,-13,5,nt,-15,nt,nt,
CCCn1c(SCC#N)nc2c(c1=O)C1(CCCC1)Cc1ccccc1-2,1,-20,-1,-28,3,nt,nt,
Cc1cc(NS(=O)(=O)c2ccc(NC(=O)CSc3nc4sc(C)c(C)c4c(=O)n3Cc3ccco3)cc2)nc(C)n1,24*,-43,68*,nt,-22,63*,27*,
CCc1cc(=O)oc2c(C)c(OCC(=O)NC3CC(C)(C)NC(C)(C)C3)ccc12,nt,nt,nt,2,nt,nt,nt,
